Shown are actives, neighbours in structure and some others; about 1.8% of the full set was active somewhere.
CHRM5 agonist: human M5 muscarinic receptor agonists, primary screen, CHO-K1 cells, Fluo-8 calcium fluorescence; Muscarinic acetylcholine receptor M5 (Homo sapiens), P08912; CHO-K1 hM5 cells; 0% DMSO wells, 100% maximal acetylcholine response; activation, % at 3 µM; hit rate 0.19% among 360,000; AID 624037, 2012;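 active means activation above the run's mean over test compounds plus 3 SD, cut at about 23% in these data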;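 further: signal is peak over basal fluorescence ratio across the kinetic read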
Target sequence (P08912 whole entry, looked up): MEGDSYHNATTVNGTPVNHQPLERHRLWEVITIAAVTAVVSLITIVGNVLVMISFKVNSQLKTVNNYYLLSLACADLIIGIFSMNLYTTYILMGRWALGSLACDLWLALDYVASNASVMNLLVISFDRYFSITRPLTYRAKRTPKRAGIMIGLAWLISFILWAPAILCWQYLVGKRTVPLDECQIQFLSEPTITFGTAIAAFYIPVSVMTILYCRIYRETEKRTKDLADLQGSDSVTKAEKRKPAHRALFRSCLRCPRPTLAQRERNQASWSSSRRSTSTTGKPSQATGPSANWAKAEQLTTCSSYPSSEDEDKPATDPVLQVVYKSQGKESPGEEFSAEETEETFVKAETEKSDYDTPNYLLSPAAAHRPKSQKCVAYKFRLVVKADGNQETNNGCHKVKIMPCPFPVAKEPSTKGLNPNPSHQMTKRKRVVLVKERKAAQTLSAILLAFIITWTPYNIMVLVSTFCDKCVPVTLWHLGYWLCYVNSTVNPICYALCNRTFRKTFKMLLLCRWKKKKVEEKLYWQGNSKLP
CHRM4 PAM: human M4 muscarinic receptor positive allosteric modulators, primary screen, CHO-K1 cells, Fluo-8 calcium fluorescence. Muscarinic acetylcholine receptor M4 (Homo sapiens), P08173. CHO-K1 hM4/Gqi5, ACh EC20; 0% = ACh EC20, 100% = maximal ACh. activation, % at 3 µM. hit rate 0.4% among 360,000. AID 624126, 2012;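 active means activation above its plate's cutoff, the mean activation of sample wells plus 3 SD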
M5 PAM: human M5 muscarinic receptor positive allosteric modulators, primary screen, CHO-K1 cells, Fluo-8 calcium fluorescence | activation, % at 3 µM | hit rate 0.3% among 360,000 | AID 624038, 2012 | Muscarinic acetylcholine receptor M5 (Homo sapiens), P08912 | CHO-K1 hM5, ACh EC20 PAM; 0% = ACh EC20, 100% = ACh EC100;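 active means activation above the run cutoff, the mean activation of all test compounds plus 3 SD, cut at about 18% in these data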
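system = human M5 receptor in CHO-K1 cells | compound = one concentration, 3 µM final (nominal) | schedule = Post-acetylcholine fluorescence recording 140 s | signal = Fluo-8 calcium dye fluorescence, kinetic read | benchmarks = low control EC20 acetylcholine (0%), high control EC100 acetylcholine (100%) | repeats = singlicate, one well per test compound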
CHRM4 agonist: human M4 muscarinic receptor agonists, primary screen, CHO-K1 cells, Fluo-8 calcium fluorescence. Muscarinic acetylcholine receptor M4 (Homo sapiens), P08173. CHO-K1 hM4/Gqi5; vehicle 0%, full acetylcholine response 100%. activation, % at 3 µM. hit rate 0.14% among 360,000;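 active means activation above the run mean over all test wells plus 3 SD, cut at about 32% in these data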;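 further: peak over basal fluorescence ratio per well then scaled between controls; 0% = DMSO wells and 100% = acetylcholine at EC100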
CHRM4 antagonist: human M4 muscarinic receptor antagonists, primary screen, CHO cells, Fluo-8 calcium fluorescence; inhibition, % at 3 µM; hit rate 0.73% among 360,000; Muscarinic acetylcholine receptor M4 (Homo sapiens), P08173; CHO-hM4 cells, ACh EC80;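 active means inhibition above its plate's cutoff, the mean inhibition of sample wells plus 3 SD, cut at about 27% in these data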;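 further: 0% = acetylcholine EC80 with DMSO and 100% = DMSO without agonist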
CHRM5 antagonist: human M5 muscarinic receptor antagonists, primary screen, CHO cells, Fluo-8 calcium fluorescence. Muscarinic acetylcholine receptor M5 (Homo sapiens), P08912. CHO-hM5 cells, ACh EC80. inhibition, % at 3 µM. hit rate 0.59% among 360,000. AID 624040, 2012;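 active means inhibition above a per-plate cutoff, the mean of that plate's test compounds plus 3 SD, cut at about 27% in these data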;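 further: 0% = acetylcholine EC80 with DMSO and 100% = DMSO without agonist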
The depositor's hits bear a star; ! = not active in a repeat.

SMILES	CHRM5 agonist	CHRM4 PAM	M5 PAM	CHRM4 agonist	CHRM4 antagonist	CHRM5 antagonist
COc1ccc(-c2oc3c(c2C#CC(C)(C)O)C(OCCO)CC3)cc1 (centres undefined)	-2.7	7.2	-1.6	0.8	-8.9	-2.8
CC1CCC(NC(=O)c2ccc(NC(=O)CC3SC(N4CCCC4)=NC3=O)cc2)CC1 (centres undefined)	-1.3	-0.2	0.8	0.4	4.8	8.9
CC(C)Cc1ccc(C(C)C(=O)Nc2ccc(O)cc2)cc1 (centres undefined)	44.0*	-19.8	-6.2	79.2*	34.4*	27.2*
Cc1ccc(C2(c3noc(CN(C)Cc4cnn(C)c4)n3)CCCC2)cc1	-5.1	0.8	1.1	2.4	-7.8	-2.2
O=C(NCc1n[nH]c(=S)n1-c1ccccc1Cl)c1ccc(S(=O)(=O)N2CCCCC2)cc1	-3.2	3.3	3.4	1.1	-27.3	-3.0
CC(=O)Nc1ccc(NC(=O)CSc2ncc(C(=O)Nc3ccc(F)cc3)c(=O)n2C)cc1	-1.3	17.6*	-0.8	0.7	7.6	-1.0
CC(C)c1ccccc1OCCCCCN1CCOCC1	-18.2	-13.1	-25.6	1.4	32.2*	6.0
CN(C)c1cccc(C(=O)OCC(=O)NC2CCCC2)c1	-2.1	-1.9	0.5	0.0	-3.6	-4.2
COc1ccc(OC)c(CCNC(=O)c2ccc3c(c2)N(Cc2ccc(F)cc2)CCS3)c1	-4.7	-3.7	-6.6	0.4	8.2	16.9
COCCN(C(=O)COC(=O)c1ccc(C)s1)c1c(N)n(Cc2ccccc2)c(=O)[nH]c1=O	0.1	4.5	-3.3	1.2	5.2	18.8
COc1cc(/C=C2\SC(=O)N(c3cccc(Cl)c3)C2=O)cc([N+](=O)[O-])c1O	0.5	23.4*	11.1	-0.1	-8.7	-7.8
O=C(Nc1ccc(S(=O)(=O)N2CCCC2)cc1)c1ccc(CN2CCc3ccccc3C2)cc1	2.2	-14.8	-13.2	13.8	31.8*	17.7
COC(=O)c1ccc(OCCN2C3=NCCN3c3ccccc32)cc1	-7.8	-20.6	-3.1	1.4	39.8*	-5.3
CCCCNc1nc(NCc2ccccc2)nc2ccccc12	80.1*	-17.9	-24.8	105.4*	90.0*	82.2*
CC1CCCCC1N(C)C1CCN(C(=O)CNC(=O)/C=C/c2cccc(Cl)c2)CC1 (centres undefined)	-9.2	-8.5	5.3	0.0	5.7	1.6
CCCCCCCCCC[N+](C)(C)CC/C=C1/c2ccccc2Sc2ccc(Cl)cc21	-8.2	-19.9	-18.6	-0.6	41.0*	60.0*
O=C(Nc1c(F)cccc1F)c1cnc(N2CCN(c3ccccn3)CC2)c2ccccc12	0.4	-15.2	-19.5	19.4	4.4	13.6
COc1ccc(S(=O)(=O)Nc2cccc3c2O[C@H](CN(C)S(=O)(=O)c2ccc(F)cc2)[C@H](C)CN([C@H](C)CO)C3=O)cc1	3.8	4.8	1.6	2.9	15.3	0.3
CCCc1cc2c(cc1N(C)S(=O)(=O)c1ccccc1)OCO2	-3.4	0.0	-12.2	-2.7	5.2	28.0*
CC(C)C[C@@]12C(=O)N(c3cccc(Cl)c3)C(=O)N1[C@H](c1ccc(Br)cc1)[C@@H]1C(=O)N(C(C)(C)C)C(=O)[C@@H]12	-0.2	2.6	-0.8	1.4	5.8	8.0
O=C(NC1CCN(S(=O)(=O)c2ccc(Cl)c(F)c2)CC1)c1cccnc1	-4.5	-12.2	4.4	-0.2	4.2	0.9
COc1cc(C(=O)Nc2scc(-c3ccc(C)cc3)c2C(=O)O)cc(OC)c1OC	-0.5	-13.1	2.6	-0.6	62.5*	10.3
O=Cc1cn(CC(=O)Nc2ccc3c(c2)OCO3)c2ccccc12	6.6	-20.3	-20.0	22.2	21.9	27.3*
O=C(CCc1ccccc1)N1CCN(c2ccc([N+](=O)[O-])cc2)CC1	0.6	29.4*	-4.2	10.5	-0.5	2.0
CCCCC(=O)N1CCN(c2nc3ccc(Br)cc3s2)CC1	7.3	19.4*	-3.6	12.4	-0.7	-11.4
SMILES	CHRM5 agonist	CHRM4 PAM	M5 PAM	CHRM4 agonist	CHRM4 antagonist	CHRM5 antagonist
O=c1[nH]c(C2CCN(S(=O)(=O)c3ccc([N+](=O)[O-])cc3)CC2)nc2c1nnn2Cc1ccccc1	-2.8	-2.0	4.2	2.1	7.1	5.8
O=C(Cn1nc([N+](=O)[O-])nc1Br)NC(c1ccccc1)c1ccccc1	-1.1	-7.0	-4.0	2.3	30.0*	7.9
CCCCNc1c(-c2cccc(-c3ccc(OC)cc3)c2)nc2ccc(C)cn12	-4.6	-13.8	-39.1	22.4	51.7*	34.3*
CN(CC1COc2ccccc2O1)C(=O)c1cc(COc2c(F)cccc2F)on1 (centres undefined)	-3.9	2.7	-2.3	5.7	-8.1	5.7
O=C(Cn1c(=O)oc2cc(S(=O)(=O)N3CCCCCC3)ccc21)NC1CCCCC1	1.8	17.5*	-0.1	2.1	-15.8	-7.3
COC(=O)C[C@@H]1C=C[C@@H](NC(C)=O)[C@@H](CO)O1	0.6	-0.2	-11.7	0.8	-14.3	6.7
COc1ccc(NCc2nnc(SCC(=O)c3ccc(OC)cc3)n2C)cc1	-2.0	1.3	36.2*	3.7	-13.6	33.2*
Nc1nnc(-c2cccc([N+](=O)[O-])c2)o1	-4.3	-8.7	-2.2	1.6	6.6	6.7
O=C(Cc1ccc(Cl)cc1)Nc1ccc(Cl)cn1	0.4	-2.1	20.7*	-1.0	-3.4	-8.0
O=C(NCc1ccco1)c1ccc(CS(=O)c2ccccc2Cl)o1 (centres undefined)	0.2	5.2	-7.0	2.7	-20.9	6.8
CC(=O)[C@@]1(O)CC[C@H]2[C@@H]3C[C@H](C)C4=CC(=O)CC[C@]4(C)[C@H]3CC[C@@]21C	-0.4	-11.1	-2.6	1.7	32.8*	-3.5
C[C@H](CO)N1C[C@H](C)[C@@H](CN(C)C(=O)Nc2ccc(C(F)(F)F)cc2)Oc2c(NS(=O)(=O)c3ccccc3)cccc2C1=O	-3.4	1.3	-4.4	0.8	-10.7	5.2

Screening results from PubChem.
